What was measured:
Type in all cases: functional
Conditions in all cases: read-out: Activity
SF-268 = test: Growth inhibition of human SF-268 cells assessed as cell growth at 10 uM incubated for 48 hrs by sulforhodamine B assay relative to control
Outline: (§1)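 Run by the NCI Developmental Therapeutics Program as part of its 60-line human tumour panel. Each compound tested at a single 10 µM dose. Growth expressed as % relative to untreated control cells (100%).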

SF-539 = test: Growth inhibition of human SF-539 cells assessed as cell growth at 10 uM incubated for 48 hrs by sulforhodamine B assay relative to control; outline: as §1
HOP-92 = test: Growth inhibition of human HOP-92 cells assessed as cell growth at 10 uM incubated for 48 hrs by sulforhodamine B assay relative to control
Outline: (§2)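 Submitted to the NCI Developmental Therapeutics Program for the NCI60 human tumour cell line panel. First screen at a single 10 µM concentration. Read-out is growth relative to untreated control cells set at 100%.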

RXF 393 = test: Growth inhibition of human RXF 393 cells assessed as cell growth at 10 uM incubated for 48 hrs by sulforhodamine B assay relative to control; outline: as §1
SN12C = test: Growth inhibition of human SN12C cells assessed as cell growth at 10 uM incubated for 48 hrs by sulforhodamine B assay relative to control; outline: as §1
IGROV-1 = test: Growth inhibition of human IGROV-1 cells assessed as cell growth at 10 uM incubated for 48 hrs by sulforhodamine B assay relative to control; outline: as §2
CCRF-CEM = test: Growth inhibition of human CCRF-CEM cells assessed as cell growth at 10 uM incubated for 48 hrs by sulforhodamine B assay relative to control
Outline: (§3)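 NCI Developmental Therapeutics Program NCI60 panel. Compounds that were active in the 10 µM one-dose screen went on to dose–response testing. Growth at each concentration is expressed relative to untreated control (100%). GI50 (concentration giving 50% of maximal inhibition of proliferation) and TGI (concentration giving total growth inhibition) were derived from the curves.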

T47D = test: Growth inhibition of human T47D cells assessed as cell growth at 10 uM incubated for 48 hrs by sulforhodamine B assay relative to control; outline: as §1
PC-3 = test: Growth inhibition of human PC-3 cells assessed as cell growth at 10 uM incubated for 48 hrs by sulforhodamine B assay relative to control; outline: as §1
UACC-257 = test: Growth inhibition of human UACC-257 cells assessed as cell growth at 10 uM incubated for 48 hrs by sulforhodamine B assay relative to control; outline: as §1
MDA-MB-231 = test: Growth inhibition of human MDA-MB-231 cells assessed as cell growth at 10 uM incubated for 48 hrs by sulforhodamine B assay relative to control; outline: as §2
OVCAR-8 = test: Growth inhibition of human OVCAR-8 cells assessed as cell growth at 10 uM incubated for 48 hrs by sulforhodamine B assay relative to control; outline: as §1
UACC-62 = test: Growth inhibition of human UACC-62 cells assessed as cell growth at 10 uM incubated for 48 hrs by sulforhodamine B assay relative to control; outline: as §1
NCI-H460 = test: Growth inhibition of human NCI-H460 cells assessed as cell growth at 10 uM incubated for 48 hrs by sulforhodamine B assay relative to control; outline: as §2
RPMI-8226 = test: Growth inhibition of human RPMI-8226 cells assessed as cell growth at 10 uM incubated for 48 hrs by sulforhodamine B assay relative to control; outline: as §1
A498 = test: Growth inhibition of human A498 cells assessed as cell growth at 10 uM incubated for 48 hrs by sulforhodamine B assay relative to control; outline: as §3
Malme-3M = test: Growth inhibition of human Malme-3M cells assessed as cell growth at 10 uM incubated for 48 hrs by sulforhodamine B assay relative to control; outline: as §2
SK-MEL-5 = test: Growth inhibition of human SK-MEL-5 cells assessed as cell growth at 10 uM incubated for 48 hrs by sulforhodamine B assay relative to control; outline: as §1
NCI/ADR-RES = test: Growth inhibition of human NCI/ADR-RES cells assessed as cell growth at 10 uM incubated for 48 hrs by sulforhodamine B assay relative to control; outline: as §2
MOLT-4 = test: Growth inhibition of human MOLT-4 cells assessed as cell growth at 10 uM incubated for 48 hrs by sulforhodamine B assay relative to control; outline: as §2
NCI-H226 = test: Growth inhibition of human NCI-H226 cells assessed as cell growth at 10 uM incubated for 48 hrs by sulforhodamine B assay relative to control; outline: as §2
SNB-75 = test: Growth inhibition of human SNB-75 cells assessed as cell growth at 10 uM incubated for 48 hrs by sulforhodamine B assay relative to control; outline: as §1
Hs-578T = test: Growth inhibition of human Hs-578T cells assessed as cell growth at 10 uM incubated for 48 hrs by sulforhodamine B assay relative to control; outline: as §2
K562 = test: Growth inhibition of human K562 cells assessed as cell growth at 10 uM incubated for 48 hrs by sulforhodamine B assay relative to control; outline: as §2
MDA-MB-435 = test: Growth inhibition of human MDA-MB-435 cells assessed as cell growth at 10 uM incubated for 48 hrs by sulforhodamine B assay relative to control; outline: as §2
MCF7 = test: Growth inhibition of human MCF7 cells assessed as cell growth at 10 uM incubated for 48 hrs by sulforhodamine B assay relative to control; outline: as §2
OVCAR-3 = test: Growth inhibition of human OVCAR-3 cells assessed as cell growth at 10 uM incubated for 48 hrs by sulforhodamine B assay relative to control; outline: as §1
COLO 205 = test: Growth inhibition of human COLO 205 cells assessed as cell growth at 10 uM incubated for 48 hrs by sulforhodamine B assay relative to control; outline: as §3
LOX IMVI = test: Growth inhibition of human LOX IMVI cells assessed as cell growth at 10 uM incubated for 48 hrs by sulforhodamine B assay relative to control; outline: as §2
UO-31 = test: Growth inhibition of human UO-31 cells assessed as cell growth at 10 uM incubated for 48 hrs by sulforhodamine B assay relative to control; outline: as §1
HCT-15 = test: Growth inhibition of human HCT-15 cells assessed as cell growth at 10 uM incubated for 48 hrs by sulforhodamine B assay relative to control; outline: as §2
OVCAR-5 = test: Growth inhibition of human OVCAR-5 cells assessed as cell growth at 10 uM incubated for 48 hrs by sulforhodamine B assay relative to control; outline: as §1
OVCAR-4 = test: Growth inhibition of human OVCAR-4 cells assessed as cell growth at 10 uM incubated for 48 hrs by sulforhodamine B assay relative to control; outline: as §1
SNB-19 = test: Growth inhibition of human SNB-19 cells assessed as cell growth at 10 uM incubated for 48 hrs by sulforhodamine B assay relative to control; outline: as §1
NCI-H322M = test: Growth inhibition of human NCI-H322M cells assessed as cell growth at 10 uM incubated for 48 hrs by sulforhodamine B assay relative to control; outline: as §2
SW-620 = test: Growth inhibition of human SW-620 cells assessed as cell growth at 10 uM incubated for 48 hrs by sulforhodamine B assay relative to control; outline: as §1

Compound	growth at 10 µM (SF-268) [%]	growth at 10 µM (SF-539) [%]	growth at 10 µM (HOP-92) [%]	growth at 10 µM (RXF 393) [%]	growth at 10 µM (SN12C) [%]	growth at 10 µM (IGROV-1) [%]	growth at 10 µM (CCRF-CEM) [%]	growth at 10 µM (T47D) [%]	growth at 10 µM (PC-3) [%]	growth at 10 µM (UACC-257) [%]	growth at 10 µM (MDA-MB-231) [%]	growth at 10 µM (OVCAR-8) [%]	growth at 10 µM (UACC-62) [%]	growth at 10 µM (NCI-H460) [%]	growth at 10 µM (RPMI-8226) [%]	growth at 10 µM (A498) [%]	growth at 10 µM (Malme-3M) [%]	growth at 10 µM (SK-MEL-5) [%]	growth at 10 µM (NCI/ADR-RES) [%]	growth at 10 µM (MOLT-4) [%]	other results
COc1ccc(S(=O)(=O)n2ccc(-c3ccc4c(c3)CCC(C)(C)O4)n2)cc1OC	85.3	97.2	58.3	75.1	83.1	84.3	82.2	43.7	69.5	57.1	82.5	74.6	63.9	69.6	59	52.8	114	28.2	56.5	63.8	growth at 10 µM (NCI-H226): 59%; growth at 10 µM (SNB-75): 84.6%; growth at 10 µM (Hs-578T): 91.5%; growth at 10 µM (K562): 53%; growth at 10 µM (MDA-MB-435): 79.6%; growth at 10 µM (MCF7): 64.3%; growth at 10 µM (OVCAR-3): 70.9%; growth at 10 µM (COLO 205): 87.1%; growth at 10 µM (LOX IMVI): 76.7%; growth at 10 µM (UO-31): 68.5%; growth at 10 µM (HCT-15): 71.9%; growth at 10 µM (OVCAR-5): 105%; growth at 10 µM (OVCAR-4): 46%; growth at 10 µM (SNB-19): 87.4%; growth at 10 µM (NCI-H322M): 89.5%; growth at 10 µM (SW-620): 79.9%
CC1(C)CCc2cc(-c3ccn(S(=O)(=O)c4ccc(C(F)(F)F)cc4)n3)ccc2O1	104	94.6	71.8	84.2	97.3	89.3	82.8	63.9	76.6	86.8	112	90.9	83.5	92	76.6	74.2	97.3	90.7	92.4	78.7	growth at 10 µM (NCI-H226): 75.6%; growth at 10 µM (SNB-75): 93.5%; growth at 10 µM (Hs-578T): 101%; growth at 10 µM (K562): 76.8%; growth at 10 µM (MDA-MB-435): 96.6%; growth at 10 µM (MCF7): 84.9%; growth at 10 µM (OVCAR-3): 104%; growth at 10 µM (COLO 205): 108%; growth at 10 µM (LOX IMVI): 98.6%; growth at 10 µM (UO-31): 80.2%; growth at 10 µM (HCT-15): 87.4%; growth at 10 µM (OVCAR-5): 95.7%; growth at 10 µM (OVCAR-4): 71.3%; growth at 10 µM (SNB-19): 113%; growth at 10 µM (NCI-H322M): 105%; growth at 10 µM (SW-620): 90.2%
COc1ccc(S(=O)(=O)n2ccc(-c3ccc(OC(C)C)cc3)n2)cc1	100	97	75.7	100	90.6	91	72.6	72.3	73.2	99.2	93	94.6	64.1	84.5	70.7	48.5	107	91.9	81.3	86.9	growth at 10 µM (NCI-H226): 78.8%; growth at 10 µM (SNB-75): 96.9%; growth at 10 µM (Hs-578T): 95.5%; growth at 10 µM (K562): 53.6%; growth at 10 µM (MDA-MB-435): 94.6%; growth at 10 µM (MCF7): 93.8%; growth at 10 µM (OVCAR-3): 90.4%; growth at 10 µM (COLO 205): 111%; growth at 10 µM (LOX IMVI): 94.1%; growth at 10 µM (UO-31): 76.4%; growth at 10 µM (HCT-15): 87.6%; growth at 10 µM (OVCAR-5): 80.7%; growth at 10 µM (OVCAR-4): 67.7%; growth at 10 µM (SNB-19): 100%; growth at 10 µM (NCI-H322M): 99.3%; growth at 10 µM (SW-620): 86.3%
CC1(C)CCc2cc(-c3ccn(S(=O)(=O)c4ccccc4)n3)ccc2O1	85.4	92.8	60	81.7	98.8	96.4	65.6	50.5	61.8	82.7	104	84.3	73.3	72.8	59.5	65.4	99.3	75.7	76	61.5	growth at 10 µM (NCI-H226): 69.7%; growth at 10 µM (SNB-75): 78.9%; growth at 10 µM (Hs-578T): 90.1%; growth at 10 µM (K562): 10%; growth at 10 µM (MDA-MB-435): 79%; growth at 10 µM (MCF7): 76.1%; growth at 10 µM (OVCAR-3): 81.4%; growth at 10 µM (COLO 205): 96.1%; growth at 10 µM (LOX IMVI): 85.2%; growth at 10 µM (UO-31): 63.6%; growth at 10 µM (HCT-15): 64.9%; growth at 10 µM (OVCAR-5): 89.7%; growth at 10 µM (OVCAR-4): 64.2%; growth at 10 µM (SNB-19): 94.1%; growth at 10 µM (NCI-H322M): 91.7%; growth at 10 µM (SW-620): 71%
Cc1cccc(NC(=O)c2sc3nc4c(cc3c2N)C(=O)CCC4)c1	33	-61	35	-10	35	-4.52	24	29	20	37	20	37	14	5	22	-12.2	14	6	5	42	growth at 10 µM (NCI-H226): 43%; growth at 10 µM (SNB-75): 4.87%; growth at 10 µM (Hs-578T): -7%; growth at 10 µM (K562): 16%; growth at 10 µM (MDA-MB-435): -65%; growth at 10 µM (MCF7): 16%; growth at 10 µM (OVCAR-3): -22%; growth at 10 µM (COLO 205): -21%; growth at 10 µM (LOX IMVI): 24%; growth at 10 µM (UO-31): 41.2%; growth at 10 µM (HCT-15): 18%; growth at 10 µM (OVCAR-5): 32%; growth at 10 µM (OVCAR-4): 21%; growth at 10 µM (SNB-19): 29%; growth at 10 µM (NCI-H322M): 37.2%; growth at 10 µM (SW-620): 21%

From ChEMBL document CHEMBL4715736, “Identification of anticancer agents based on the thieno[2,3-b]pyridine and 1H-pyrazole molecular scaffolds” (2016)
